For assay [1], the system named is Mycobacterium tuberculosis. Put plainly: Activity at Mycobacterium tuberculosis recombinant riboflavin synthase after 30 mins by fluorescence assay. In outline: (§1)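 Recombinant M. tuberculosis riboflavin synthase (1 μM) in 100 mM Tris-HCl pH 7.0, 100 mM NaCl, 5 mM DTT, 2% DMSO. 6,7-Dimethyl-8-ribityllumazine substrate was varied 3–60 μM and inhibitor 0–200 μM. Reactions were started with substrate. Riboflavin formation was monitored at 470 nm for 30 min at 27 °C. Velocity–substrate data for all inhibitor levels were fitted by nonlinear regression to alternative inhibition models.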

Assay [2] has as its target 6,7-dimethyl-8-ribityllumazine synthase (Mycobacterium tuberculosis) (UniProt P9WHE9). Put plainly: Uncompetitive inhibition of Mycobacterium tuberculosis recombinant lumazine synthase. In outline: (§2)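 Recombinant M. tuberculosis lumazine synthase (2 μM) in 100 mM Tris-HCl pH 7.0, 100 mM NaCl, 5 mM DTT, 2% DMSO. Dihydroxybutanone phosphate was fixed at 100 μM, pyrimidinedione substrate varied 3–100 μM, and inhibitor 0–200 μM. Reactions were started with the pyrimidinedione substrate. Lumazine formation was read at 408 nm for 30 min at 27 °C. Velocity–substrate data were fitted by nonlinear regression to alternative inhibition models.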

Assay [3] relates to Mycobacterium tuberculosis. In words: Uncompetitive inhibition of Mycobacterium tuberculosis recombinant riboflavin synthase. In outline: as §1
For assay [4], the target named is 6,7-dimethyl-8-ribityllumazine synthase (Mycobacterium tuberculosis) (UniProt P9WHE9). Put plainly: Mixed Inhibition of Mycobacterium tuberculosis recombinant lumazine synthase. In outline:
as §2

Active and inactive are the calls of the source. The rule behind the calls is not given here.

Sequence of 6,7-dimethyl-8-ribityllumazine synthase (Mycobacterium tuberculosis) (P9WHE9 whole entry): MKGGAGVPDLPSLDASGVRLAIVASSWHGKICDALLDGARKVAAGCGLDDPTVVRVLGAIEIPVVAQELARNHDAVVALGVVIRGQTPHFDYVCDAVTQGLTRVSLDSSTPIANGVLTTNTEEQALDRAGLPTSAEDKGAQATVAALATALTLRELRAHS

Turning to `O=C1Nc2ccc(S(=O)(=O)NCCCCCCOP(=O)(O)O)c3cccc1c23`, the kcat in assay [1] was 0.00933 s⁻¹. For the same molecule, the inhibition result in assay [2] and in assay [3] was “Active” throughout.

As to `CCOC(=O)C(=O)Nc1c(Cl)[nH]c(=O)[nH]c1=O`, in assay [1], the kcat worked out at 0.00567 s⁻¹. The inhibition result in assay [4] and in assay [3] was “Active” throughout.

In the case of `O=C1Nc2ccc(S(=O)(=O)NCCOP(=O)(O)O)c3cccc1c23`, in assay [1], the turnover number (kcat) came to 0.005 s⁻¹.

`O=C1Nc2ccc(S(=O)(=O)NCCCOP(=O)(O)O)c3cccc1c23`: in assay [1], the kcat was 0.00467 s⁻¹. In addition, the inhibition entry in assay [4] is “Active”.

For the molecule `O=C1Nc2ccc(S(=O)(=O)NCCCCC(F)(F)P(=O)(O)O)c3cccc1c23`, the inhibition result in assay [4] was “Active”.

For the molecule `O=C1Nc2ccc(S(=O)(=O)NCCCCOP(=O)(O)O)c3cccc1c23`, the kcat in assay [1] is 0.00483 s⁻¹. Moreover, the inhibition result in assay [4] was “Active”.

Regarding `O=C1Nc2ccc(S(=O)(=O)NCCCCCOP(=O)(O)O)c3cccc1c23`, in assay [1], the kcat was 0.00933 s⁻¹. Moreover, the inhibition result in assay [2] and in assay [3] was “Active” throughout.

These data come from ChEMBL document CHEMBL1157805, “Virtual screening, selection and development of a benzindolone structural scaffold for inhibition of lumazine synthase” (Bioorg Med Chem, 2010).
